Measured values from ChEMBL document CHEMBL1629530, “1,5-Benzoxazepines vs 1,5-benzodiazepines. one-pot microwave-assisted synthesis and evaluation for antioxidant activity and lipid peroxidation inhibition” (J Med Chem, 2010).
Activity calls are given as the source filed them. The rule behind the calls is not given here.

How the values were obtained:
[1] = tested on: Radical scavenging activity; test: Antioxidant activity assessed as DPPH radical scavenging activity at 100 uM after 60 mins; type: functional
Outline: (§1)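 DPPH 0.05 mM in absolute ethanol mixed with an equal volume of compound in DMSO (final 50 and 100 μM). Shaken vigorously, then left to stand 20 or 60 min. At least triplicate; absorbance SD under 10% of mean.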

[2] = Inhibition of AAPH-induced linoleic acid lipid peroxidation; type: physicochemical
Outline: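 Linoleic acid sodium salt (10 μL of 16 mM) in 0.05 M phosphate buffer pH 7.4, prethermostated at 37 °C. Oxidation started under air at 37 °C with 50 μL of 40 mM AAPH, compounds in DMSO. Conjugated diene hydroperoxide formation followed as rising absorbance at 234 nm; result given as IC50. At least triplicate.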

Glycine max = test: Inhibition of soybean lipoxygenase at 100 uM by UV absorbance based assay
Outline: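 Soybean LOX (1 × 10^-4 w/v in saline, diluted 1:9 with saline) incubated at room temperature with sodium linoleate and compound in DMSO (100 μM). Conversion to 13-hydroperoxylinoleic acid recorded at 234 nm against a standard inhibitor. At least triplicate.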

[3] = tested on: Radical scavenging activity; test: Antioxidant activity assessed as DPPH radical scavenging activity at 100 uM after 20 mins; type: functional; outline: as §1
[4] = tested on: Radical scavenging activity; test: Antioxidant activity assessed as DPPH radical scavenging activity at 50 uM after 60 mins; type: functional; outline: as §1
[5] = tested on: Radical scavenging activity; test: Antioxidant activity assessed as DPPH radical scavenging activity at 50 uM after 20 mins; type: functional; outline: as §1
Rattus norvegicus [6] = test: Toxicity in Fisher 344 rat carrageenan-induced inflammation model at 0.2 mmol/kg, ip administered simultaneously with carrageenan; type: organism-based; conditions: in vivo
Rattus norvegicus [7] = test: Antiinflammatory activity in Fisher 344 rat assessed as inhibition of carrageenan-induced paw edema at 0.01 mmol/kg, ip administered simultaneously with carrageenan; type: functional; conditions: Fisher 344, ip
Outline: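 Edema induced by intradermal injection of 0.1 mL 2% carrageenin in water into right hind paw of Fisher 344 rats (150-200 g), both sexes, pregnant females excluded, fasted during experiment; 6-15 animals per group. Compound suspended in water with a few drops of Tween 80, given ip. Rats euthanized 3.5 h later. Injected minus uninjected paw weight compared with water-treated controls as % inhibition; mean of two experiments.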

| IC50 [2] | inhibition (Glycine max) | Structure (SMILES) | Activity [1] | Activity [3] | Activity [4] | Activity [5] | Activity (Rattus norvegicus [6]) | inhibition in vivo at 10 µmol/kg (Rattus norvegicus [7]) |
| --- | --- | --- | --- | --- | --- | --- | --- | --- |
| 47.5 µM | inactive | CC1(c2ccc(Cl)cc2)CC(c2ccc(Cl)cc2)=Nc2c(N)cccc2O1 (stereo not drawn) | 86% | 86% | 86% | 87% |  |  |
| 2.5 µM | inactive | CC1(c2ccc(Cl)cc2)CC(c2ccc(Cl)cc2)=Nc2c(O)cccc2N1 (stereo not drawn) | 53% | 54% |  |  | Non-toxic | 35% |
|  |  | COc1ccc2c(c1)c(CC(=O)O)c(C)n2C(=O)c1ccc(Cl)cc1 [INDOMETHACIN] |  |  |  |  |  | 47% |
| 60 µM | 37% | COc1cccc(C2=Nc3c(O)cccc3NC(C)(c3cccc(OC)c3)C2)c1 (stereo not drawn) | 27% | 27% |  |  |  |  |
| 63 µM |  | Cc1c(C)c2c(c(C)c1O)CCC(C)(C(=O)O)O2 (stereo not drawn) [TROLOX] |  |  |  |  |  |  |
| 77 µM | inactive | CC1=Nc2c(O)cccc2NC(C)(C)C1 | 65% | 66% | 67% | 44% |  |  |
| 45 µM | 6% | CC1(C)CC(c2ccccc2)=Nc2ccccc2N1 | 14% | 15% |  |  |  |  |
| 46 µM | 3% | COc1ccccc1C1=Nc2c(O)cccc2NC(C)(c2ccccc2OC)C1 (stereo not drawn) | 36% | 36% |  |  |  |  |
| 50 µM | 28% | CC1(c2ccccc2)CC(c2ccccc2)=Nc2c(O)cccc2N1 (stereo not drawn) | 29% | 30% |  |  |  |  |
| 46 µM | inactive | CC1(c2cccc([N+](=O)[O-])c2)CC(c2cccc([N+](=O)[O-])c2)=Nc2c(O)cccc2N1 (stereo not drawn) | 32% | 32% |  |  |  |  |
| 50 µM | 3% | Cc1ccc(NC(=O)Oc2cccc3c2N=C(c2ccccc2)CC(C)(c2ccccc2)N3)cc1 (stereo not drawn) | 9% | 10% |  |  |  |  |
|  | 84% | CC(Cc1ccc(O)c(O)c1)C(C)Cc1ccc(O)c(O)c1 (stereo not drawn) | 96% | 93% |  |  |  |  |
| 70 µM | 98% | CC1=Nc2c(N)cccc2OC(C)(C)C1 | 86% | 86% | 88% | 87% |  |  |
